From ChEMBL document CHEMBL1122554, “Synthesis and antitumor activity of tropolone derivatives” (1984)
In brackets after ≈: the same amount, converted by molar mass.

How the values were obtained:
Type in all cases: functional
Mus musculus [1] = assay: In vivo antitumor activity was measured in mice (P388 leukemia) at dose 0.3 mg/kg after intraperitoneal administration
How it was run: (§1)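 Groups of six CDF1 mice were inoculated ip with 10⁶ P388 leukemia cells. Ip drug dosing began 24 h later, given once daily for 1 and 5 days. %T/C = median survival time of the treated group ÷ median survival time of the tumor control group × 100.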

KB = assay: In vitro inhibitory activity against growth of KB cells derived from human epidermoid carcinoma of the mouth; settings: for IC50: Homo sapiens, KB, read-out: ID50 (the source's name)
How it was run: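 KB human epidermoid carcinoma cells grown at 37 °C in 5% CO2–95% air and seeded at 2100 cells/cm². After 24 h the medium was changed and graded drug (0.3–100 µg/mL) added, two dishes per concentration. After 48 h of exposure, cells were trypsinized and counted by Coulter counter. IC50 was read from a plot of log concentration vs. growth rate (% of control).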

Mus musculus [2] = assay: In vivo antitumor activity was measured in mice (P388 leukemia) at dose 1 mg/kg after intraperitoneal administration; how it was run: as §1
Mus musculus [3] = assay: In vivo antitumor activity was measured in mice (P388 leukemia) at dose 0.5 mg/kg after intraperitoneal administration; how it was run: as §1
Mus musculus [4] = assay: In vivo antitumor activity was measured in mice (P388 leukemia)at dose 100 mg/kg after intraperitoneal administration
How it was run: (§2)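 Groups of six CDF1 mice inoculated ip with 10⁶ P388 leukemia cells; ip drug treatment begun 24 h after inoculation, listed dose given once a day for 1 and 5 days. Endpoint: median survival time of treated group divided by that of tumor controls ×100 (% T/C).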

Mus musculus [5] = assay: In vivo antitumor activity was measured in mice (P388 leukemia)at dose 200 mg/kg after intraperitoneal administration; how it was run: as §2
Mus musculus [6] = assay: In vivo antitumor activity was measured in mice (P388 leukemia) at dose 400 mg/kg after intraperitoneal administration; how it was run: as §1
Mus musculus [7] = assay: In vivo antitumor activity was measured in mice (P388 leukemia) at dose 50 mg/kg after intraperitoneal administration; how it was run: as §1
Mus musculus [8] = assay: In vivo antitumor activity was measured in mice (P388 leukemia) at dose 5 mg/kg after intraperitoneal administration; how it was run: as §1
Mus musculus [9] = assay: In vivo antitumor activity was measured in mice (P388 leukemia) at dose 200 mg/kg after intraperitoneal administration; how it was run: as §1
Mus musculus [10] = assay: In vivo antitumor activity was measured in mice (P388 leukemia) at dose 100 mg/kg after intraperitoneal administration; how it was run: as §1
Mus musculus [11] = assay: In vivo antitumor activity was measured in mice (P388 leukemia) at dose 10 mg/kg after intraperitoneal administration; how it was run: as §1
Mus musculus [12] = assay: In vivo antitumor activity was measured in mice (P388 leukemia) at dose 2.5 mg/kg after intraperitoneal administration; how it was run: as §1
Mus musculus [13] = assay: In vivo antitumor activity was measured in mice (P388 leukemia) at dose 0.6 mg/kg after intraperitoneal administration; how it was run: as §1
Mus musculus [14] = assay: In vivo antitumor activity was measured in mice (P388 leukemia) at dose 20 mg/kg after intraperitoneal administration; how it was run: as §1
Mus musculus [15] = assay: IIn vivo %T/C was measured in mice (P388 leukemia) at dose 10 mg/kg after intraperitoneal administration; how it was run: as §1
Mus musculus [16] = assay: In vivo antitumor activity was measured in mice (P388 leukemia) at dose 1.3 mg/kg after intraperitoneal administration; how it was run: as §1

Structure (SMILES) | ID50 (KB) [nM] | IC50 (KB) [µg/mL] | T/C (Mus musculus [6]) [%] | T/C (Mus musculus [8]) [%] | T/C (Mus musculus [9]) [%] | T/C (Mus musculus [10]) [%] | further results
COc1cc2c(c(OC)c1OC)-c1ccc(OC)c(=O)cc1[C@@H](NC(C)=O)CC2 [COLCHICINE] | 6000 | 2.2 (≈ 5.51 µM) |  |  |  |  | T/C (Mus musculus [1]): 142%; T/C (Mus musculus [2]): 166%; T/C (Mus musculus [3]): 160%
CC(C)c1cccc(=O)c(O)c1 [HINOKITIOL] | 3600 | 0.5 (≈ 3.04 µM) | 0 |  |  |  | T/C (Mus musculus [4]): 100%; T/C (Mus musculus [5]): 62%; T/C (Mus musculus [7]): 103%
COc1ccc(C(c2cc(C(C)C)ccc(=O)c2O)c2cc(C(C)C)ccc(=O)c2O)cc1 | 600 | 0.3 (≈ 0.672 µM) |  | 156 |  |  | 
COc1cc(C(C)C)cccc1=O | 278000 | 49.5 (≈ 278 µM) |  |  | 0 | 108 | T/C (Mus musculus [7]): 106%
COc1cc(C(C)C)ccc(C2OCCc3ccccc32)c1=O (stereo not given) | 93000 | 29 (≈ 93.4 µM) | 98 |  | 94 | 92 | 
CC(C)c1ccc(C(c2ccc(N(C)C)cc2)c2ccc(C(C)C)cc(=O)c2O)c(O)c(=O)c1 | 1500 | 0.7 (≈ 1.52 µM) |  | 173 |  |  | T/C (Mus musculus [11]): 177%
CC(C)c1ccc(C(c2ccc(Cl)cc2)c2ccc(C(C)C)cc(=O)c2O)c(O)c(=O)c1 | 4400 | 2 (≈ 4.43 µM) |  | 141 |  |  | 
COc1c(C2OCCc3ccccc32)ccc(C(C)C)cc1=O (stereo not given) | 58000 | 18 (≈ 58 µM) | 98 |  | 88 | 93 | 
CCOC(c1ccc(N(C)C)cc1)c1ccc(C(C)C)cc(=O)c1O (stereo not given) | 1700 | 0.6 (≈ 1.76 µM) | 0 |  | 128 |  | 
COc1ccc(C(c2ccc(C(C)C)cc(=O)c2O)c2ccc(C(C)C)cc(=O)c2O)cc1OC | 600 | 0.3 (≈ 0.629 µM) |  | 156 |  |  | T/C (Mus musculus [12]): 137%; T/C (Mus musculus [11]): 158%
O=c1ccccc(C2OCCc3ccccc32)c1O (stereo not given) | 1600 | 0.5 (≈ 1.97 µM) | 0 |  | 96 | 104 | 
CCOC(c1ccc(OC)cc1)c1ccc(C(C)C)cc(=O)c1O (stereo not given) | 1500 | 0.5 (≈ 1.52 µM) | 140 |  | 128 |  | 
CCOC(/C=C/c1ccccc1)c1ccc(C(C)C)cc(=O)c1O (stereo not given) |  |  | 0 |  | 100 | 112 | 
CCOC(c1ccccc1)c1ccc(C(C)C)cc(=O)c1O (stereo not given) | 1000 | 0.3 (≈ 1.01 µM) | 0 |  |  | 102 | 
Cc1ccc(C(c2ccc(C(C)C)cc(=O)c2O)c2ccc(C(C)C)cc(=O)c2O)cc1 | 3400 | 1.5 (≈ 3.48 µM) |  | 147 |  |  | 
COc1ccc(C(c2ccc(C(C)C)cc(=O)c2O)c2ccc(C(C)C)cc(=O)c2O)cc1 | 1100 | 0.5 (≈ 1.12 µM) |  |  |  |  | T/C (Mus musculus [12]): 134%; T/C (Mus musculus [13]): 127%
Cc1ccccc1C(c1ccc(C(C)C)cc(=O)c1O)c1ccc(C(C)C)cc(=O)c1O |  |  |  | 156 |  |  | T/C (Mus musculus [14]): 158%; T/C (Mus musculus [12]): 137%
COc1ccccc1C(c1ccc(C(C)C)cc(=O)c1O)c1ccc(C(C)C)cc(=O)c1O |  |  |  | 151 |  |  | T/C (Mus musculus [14]): 0%; T/C (Mus musculus [15]): 162%
CCOC(c1ccc(C)cc1)c1ccc(C(C)C)cc(=O)c1O (stereo not given) | 9900 | 6.2 (≈ 19.8 µM) |  |  | 105 | 105 | 
CC(C)c1ccc(C2OCCc3ccccc32)c(O)c(=O)c1 (stereo not given) | 1700 | 0.5 (≈ 1.69 µM) | 108 |  | 126 | 127 | T/C (Mus musculus [7]): 128%
CC(C)c1ccc(Cc2ccccc2)c(O)c(=O)c1 | 2000 | 0.5 (≈ 1.97 µM) | 88 |  |  | 94 | 
CC(C)c1ccc(C(c2ccccc2)c2ccc(C(C)C)cc(=O)c2O)c(O)c(=O)c1 | 700 | 0.3 (≈ 0.72 µM) |  |  |  |  | T/C (Mus musculus [12]): 150%; T/C (Mus musculus [16]): 132%
CC(C)c1ccc(C(c2ccccc2)c2ccccc2)c(O)c(=O)c1 | 4200 | 1.4 (≈ 4.24 µM) |  |  |  | 119 | 
COc1cccc(C(c2ccc(C(C)C)cc(=O)c2O)c2ccc(C(C)C)cc(=O)c2O)c1 | 2400 | 1.1 (≈ 2.46 µM) |  | 134 |  |  | T/C (Mus musculus [12]): 142%; T/C (Mus musculus [11]): 134%
C/C=C/C(OCC)c1ccc(C(C)C)cc(=O)c1O (stereo not given) | 4500 | 1.2 (≈ 4.57 µM) | 115 |  | 116 | 101 | 
CCOC(c1ccc(Cl)cc1)c1ccc(C(C)C)cc(=O)c1O (stereo not given) | 900 | 0.3 (≈ 0.901 µM) | 0 |  | 109 | 99 | 
